A selection: hits, their analogues and other compounds. The true share with any hit is near 1.8%.
CHRM4 agonist: agonists of human muscarinic M4 receptor (CHRM4). P08173. CHO-K1 hM4/Gqi5, Fluo-8 calcium fluorescence; vehicle 0%, full acetylcholine response 100%. activation, % at 3 µM. actives 0.14% (n = 360,000);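 active means activation above the run mean over all test wells plus 3 SD, cut at about 32% in these data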;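 further: peak over basal fluorescence ratio per well then scaled between controls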
CHRM5 agonist: CHRM5 agonism in calcium assay; CHO-K1 hM5 cells, Fluo-8 calcium fluorescence; 0% DMSO wells, 100% maximal acetylcholine response; activation, % at 3 µM; actives 0.19% (n = 360,000);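 active means activation above the run's mean over test compounds plus 3 SD, cut at about 23% in these data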;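 further: signal is peak over basal fluorescence ratio across the kinetic read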
Target sequence (P08912 whole entry, looked up): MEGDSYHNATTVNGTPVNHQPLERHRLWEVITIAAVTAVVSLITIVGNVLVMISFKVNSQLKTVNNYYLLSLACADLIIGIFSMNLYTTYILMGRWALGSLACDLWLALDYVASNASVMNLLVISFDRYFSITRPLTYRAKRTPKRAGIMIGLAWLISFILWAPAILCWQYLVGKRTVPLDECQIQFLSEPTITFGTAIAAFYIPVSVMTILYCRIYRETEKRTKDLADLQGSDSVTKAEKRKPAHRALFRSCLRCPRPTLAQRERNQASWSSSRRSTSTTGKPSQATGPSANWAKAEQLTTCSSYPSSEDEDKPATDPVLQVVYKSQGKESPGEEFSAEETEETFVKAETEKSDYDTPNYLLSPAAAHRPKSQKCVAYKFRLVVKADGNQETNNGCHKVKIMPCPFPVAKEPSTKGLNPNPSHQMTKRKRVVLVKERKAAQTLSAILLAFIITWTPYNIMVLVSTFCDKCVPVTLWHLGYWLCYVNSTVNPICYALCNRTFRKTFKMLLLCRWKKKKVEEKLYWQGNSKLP
CHRM4 PAM: CHRM4 positive allosteric modulation; CHO-K1 hM4/Gqi5, Fluo-8 calcium fluorescence, ACh EC20; 0% = ACh EC20, 100% = maximal ACh; actives 0.4% (n = 360,000); AID 624126; P08173; activation, % at 3 µM;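 active means activation above its plate's cutoff, the mean activation of sample wells plus 3 SD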
M4 antag: blocks acetylcholine activation of human M4 receptor. CHO-hM4 cells, ACh EC80, Fluo-8 calcium fluorescence. inhibition, % at 3 µM. AID 624125. actives 0.73% (n = 360,000);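 active means inhibition above its plate's cutoff, the mean inhibition of sample wells plus 3 SD, cut at about 27% in these data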
M5 antag: CHRM5 antagonism in calcium assay | inhibition, % at 3 µM | P08912 | AID 624040 | CHO-hM5 cells, Fluo-8 calcium fluorescence, ACh EC80 | actives 0.59% (n = 360,000);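 active means inhibition above a per-plate cutoff, the mean of that plate's test compounds plus 3 SD, cut at about 27% in these data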
M5 PAM: potentiates acetylcholine response at human M5 receptor; P08912; CHO-K1 hM5, Fluo-8 calcium, ACh EC20 PAM; 0% = ACh EC20, 100% = ACh EC100; activation, % at 3 µM; actives 0.3% (n = 360,000); AID 624038;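 active means activation above the run cutoff, the mean activation of all test compounds plus 3 SD, cut at about 18% in these data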
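system = human M5 receptor in CHO-K1 cells | reagent = EC20 acetylcholine as agonist stimulus | compound dosing = single-point, 3 µM nominal | incubation = Fluo-8 loading 80 min at 37 °C plus 30 min room temperature | detection = Fluo-8 calcium dye fluorescence, kinetic read | benchmarks = low control EC20 acetylcholine (0%), high control EC100 acetylcholine (100%)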
Each line names hits and unclear results; the compound was inactive in the other large screens; ! = not confirmed by another sample.

CS(=O)(=O)N1CCN(C/C=C/c2ccccc2)CC1	CHRM4 PAM 19
CCCC(=O)NC1=C(Cl)C(=O)c2ccccc2C1=O	M4 antag 61, M5 antag 32
O=C(NCCOc1ccccc1)c1ccccc1[N+](=O)[O-]	none
COc1ccc(OC)c(NC(=O)c2ccccc2N(Cc2ccccc2)S(C)(=O)=O)c1	none
CC[C@@]1(C(=O)OC)N[C@H](CN(C)C(=O)Nc2ccc(OC)cc2)[C@@H]2C(=O)N(Cc3ccccc3)C(=O)[C@@H]21	none
CCOc1ccccc1C1c2[nH]c3ccccc3c2C[C@H]2C(=O)N(C3CCN(Cc4ccccc4)CC3)CC(=O)N12 (stereo partly specified)	none
CN(Cc1nc2ccccc2n1C)S(=O)(=O)c1ccc(Cl)cc1	CHRM4 PAM 25
O=C(CCCC1=NS(=O)(=O)c2ccccc2N1)N1CCN(c2ccc(Cl)cc2)CC1	none
CC(C)Cn1c(N)c(C=O)c(=O)n(C)c1=O	M5 PAM 18
Cc1cc(C)n2c(SCC(=O)Nc3ccccc3C#N)nnc2n1	none
CC(C)(C)OC(=O)N1CCC(C(=O)Nc2ccc(C(=O)NCc3ccccc3)cc2)CC1	none
O=S(=O)(CCN1CCN(C(c2ccccc2)c2ccccc2)CC1)C(F)(F)F	M4 antag 48, M5 antag 45
COc1cc(/C=C/C(=O)OCC(=O)N(C)Cc2ccccc2)ccc1O	none
O/N=C/c1cccc[n+]1CCCCCC[n+]1ccccc1/C=N/O	none
COc1ccc(/C=C2\SC(=O)N(CC(=O)NCCC(C)C)C2=O)cc1OC	M5 PAM 18.9
C[C@@H]1CN([C@H](C)CO)C(=O)CCCn2nncc2CO[C@@H]1CN(C)C(=O)C1CC1	none
CCOC1=C2[C@H](c3ccc(CC)cc3)N(S(=O)(=O)c3ccc(C)cc3)C[C@H]2n2c(=O)n(-c3ccccc3)c(=O)n2C1	none
O=C(C1CCC(C(=O)N2CCc3ccccc32)CC1)N1CCc2ccccc21 (stereo unspecified)	none
Cc1cccc(C(=O)NC(=S)NNC(=O)c2ccccc2Cl)c1	CHRM4 agonist 40, CHRM5 agonist 46
COc1ccc(N(CC(=O)NCc2ccc(F)cc2)S(=O)(=O)c2c(C)n[nH]c2C)cc1	none
Cc1ccc2nc(C)c(CN3CCN(c4ccc([N+](=O)[O-])cc4Cl)CC3)n2c1	M4 antag 26, M5 antag 38
Cc1nc(N)c(C#N)c(-c2cccnc2)c1C	M5 PAM 26.2
O=C(CSc1nnc(-c2ccccn2)o1)Nc1ccccc1Cl	none
O=c1c2ccccc2nc2n1CCCCC2	none
COc1cc2c(cc1OC)CN(C(=O)C1CCCN1S(=O)(=O)c1ccc(F)cc1)CC2 (stereo unspecified)	CHRM4 PAM 17
COC(=O)CSc1ccc(S(=O)(=O)N2CCC(C)CC2)cc1[N+](=O)[O-]	CHRM4 PAM 25
O=C(C1CCC(=O)N(C2CC2)C1)N1CCC(Oc2ccccc2F)CC1 (stereo unspecified)	none
CCCC(C)C(=O)Nc1ccc(S(N)(=O)=O)cc1 (stereo unspecified)	CHRM4 PAM 23
Cc1ccc2nc(CCCc3nc4ccc(C)cc4[nH]3)[nH]c2c1	none
CCc1c(C)nc2ncnn2c1NCCc1ccc(OC)c(OC)c1	none
CN(Cc1ccccn1)C(=O)C1CCC(=O)N(Cc2cccc(C(F)(F)F)c2)C1 (stereo unspecified)	none
N#Cc1nc(-c2ccccc2Cl)oc1N1CCN(C(=O)c2ccco2)CC1	M5 PAM 23
COc1ccccc1C(=O)CSc1ccccn1	M5 antag 27
COc1ccc(C(N)c2csc(Nc3cc(Oc4ccccc4)ncn3)n2)cc1 (stereo unspecified)	M4 antag 41, M5 antag 30
CC(C)N(C(=O)COC(=O)c1cc(Cl)cc(Cl)c1N)C(C)C	M5 antag 27.2
CCCNC(=O)c1cc2c(c(-c3cccc(-c4ccccc4F)c3)n1)[C@H](CCO)N(C(=O)CC1CC1)C2	none
O=C(NCCCN1CCOCC1)c1ccc(Sc2ccc(F)cc2)c([N+](=O)[O-])c1	none
O=C1C=C(c2ccc3c(c2)oc2ccccc23)C[C@@H](c2ccc3c(c2)OCO3)C1	none
C=CCn1ccc(=O)nc1SC	none
CC(=O)C[C@@H](O)CC(=O)[C@H]1OC(=O)CC/C=C\Cc2ccccc21	none
Cc1cccc(/C=N/n2c(C)cc(C)c(C#N)c2=O)c1	CHRM4 PAM 41.3
COc1ccc(/C=C/C(=O)O)cc1S(=O)(=O)NCc1ccco1	M5 PAM 24.8
Nc1c(C(=O)c2ccc(Cl)cc2)sc2nsc(SCCN3CCOCC3)c12	none
CO[C@@]1(NC(=O)C2SC(=C(C(N)=O)C(=O)O)S2)C(=O)N2C(C(=O)O)=C(CSc3nnnn3C)CS[C@@H]21 (stereo partly specified)	M4 antag 43
COc1cccc(CNc2nc3cc(-c4ccccc4C)sc3c(=O)n2C)c1OC	none
CC(=O)c1c(C)nc2ccc(Br)cc2c1-c1ccccc1	none
Cc1ccc(-n2c(-c3ccccc3)c[n+]3c2CCc2ccccc2-3)c(C)c1	M5 antag 35
CC(C)(C)NC(=O)CSc1nnc(-c2ccccn2)n1Cc1ccccc1	none
O=C1C=C(c2c(O)ccc3ccccc23)c2ccccc2C1=O	M4 antag 47
CCN(CC)c1ccc(/C=N/Nc2nn[nH]n2)cc1	M5 PAM 19
Nc1ccc2nc3c(=O)n(C4CCCCC4)c(=O)[nH]c3nc2c1	CHRM4 agonist 70, CHRM5 agonist 133, M5 antag 35
CN(C(=O)CSc1nc2[nH]ncc2c(=O)[nH]1)c1ccccc1	CHRM4 PAM 18
CCc1nnc(NC(=O)CCN2C(=O)/C(=C/c3cc(OC)c(OC)c(OC)c3)SC2=S)s1	CHRM4 PAM 15
CC(=O)C[C@@H](O)CC(=O)[C@@H]1OC(=O)CC/C=C\Cc2ccccc21	CHRM4 PAM 26
CCCCSc1nc2ccc(Nc3nc(N4CCOCC4)nc(N4CCOCC4)n3)cc2s1	CHRM4 PAM 24
O=C(C[n+]1ccc(Cc2ccccc2)cc1)Nc1ccc([N+](=O)[O-])cc1Cl	M4 antag 27.2
O=C(NNc1ccccc1[N+](=O)[O-])Nc1ccc(Cl)c(Cl)c1	M5 antag 29
O=C(COC(=O)c1ccc(F)c(S(=O)(=O)N2CCOCC2)c1)NCCc1ccccc1	CHRM4 PAM 21
COc1ccc(-n2nc(C(=O)NCC(=O)NCCCN3CCCCCC3)c3ccccc3c2=O)cc1Cl	M4 antag 32
NC(Cc1ccccc1)c1csc(NC(=O)Nc2ccccc2Oc2ccccc2)n1 (stereo unspecified)	none
O=C(CSc1nnc(-c2ccccc2F)o1)NC(=O)Cc1ccccc1	none
O=C(OCCC12CC3CC(CC(C3)C1)C2)c1ccc(NCc2cc(O)ccc2O)cc1	M5 PAM 27

From PubChem
